# Assay results reported in ChEMBL document CHEMBL5653631, “A Potent and Selective ULK1 Inhibitor Suppresses Autophagy and Sensitizes Cancer Cells to Nutrient Stress” (iScience, 2018).
# What was measured:
# [1] = biological target: Mitogen-activated protein kinase kinase kinase kinase 4 (Homo sapiens) (UniProt O95819); experiment: Inhibition of human recombinant HGK at 500 nM related to control ULK1
# Homo sapiens = organism: Homo sapiens; experiment: Inhibition of human recombinant p70S6K at 500 nM in presence of ATP by radiometric assay relative to control
# [2] = biological target: Calcium/calmodulin-dependent protein kinase type 1B (Homo sapiens) (UniProt Q6P2M8); experiment: Inhibition of human recombinant CaMK1b at 500 nM in presence of ATP by radiometric assay relative to control
# [3] = biological target: T1, Aurora kinase C (Homo sapiens) (UniProt Q9UQB9); experiment: Inhibition of human recombinant AurC at 500 nM related to control ULK1
# T1 sequence (whole entry): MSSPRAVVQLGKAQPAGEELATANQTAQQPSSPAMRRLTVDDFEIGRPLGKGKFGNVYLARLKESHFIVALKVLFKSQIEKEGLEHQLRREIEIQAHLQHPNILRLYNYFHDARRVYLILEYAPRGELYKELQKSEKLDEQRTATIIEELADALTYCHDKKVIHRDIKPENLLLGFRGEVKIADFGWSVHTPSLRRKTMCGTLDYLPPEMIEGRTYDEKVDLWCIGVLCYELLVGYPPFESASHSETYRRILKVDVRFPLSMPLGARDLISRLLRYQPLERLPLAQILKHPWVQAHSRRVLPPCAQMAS
# [4] = biological target: T2, Activin receptor type-1 (Homo sapiens) (UniProt Q04771); experiment: Inhibition of human recombinant ALK2 at 500 nM related to control ULK1
# T2 sequence (whole entry): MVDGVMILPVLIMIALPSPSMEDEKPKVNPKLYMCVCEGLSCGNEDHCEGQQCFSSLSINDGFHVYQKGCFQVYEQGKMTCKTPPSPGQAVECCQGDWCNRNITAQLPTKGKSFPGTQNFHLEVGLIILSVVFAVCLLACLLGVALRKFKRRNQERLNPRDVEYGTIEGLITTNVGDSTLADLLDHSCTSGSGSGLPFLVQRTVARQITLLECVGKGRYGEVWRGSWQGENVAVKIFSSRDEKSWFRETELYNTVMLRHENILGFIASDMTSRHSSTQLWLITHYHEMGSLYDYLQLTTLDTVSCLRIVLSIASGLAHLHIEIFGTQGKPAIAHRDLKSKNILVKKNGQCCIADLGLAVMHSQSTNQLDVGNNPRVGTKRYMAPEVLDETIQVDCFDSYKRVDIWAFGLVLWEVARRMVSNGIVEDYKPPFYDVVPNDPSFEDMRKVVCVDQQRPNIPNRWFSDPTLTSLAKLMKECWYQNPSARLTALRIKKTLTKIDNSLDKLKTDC
# Procedure, shortened: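 Panel of 327 recombinant human kinases, each assayed in vitro by radiometric activity assay in duplicate at a single inhibitor concentration per compound, chosen with reference to its ULK1 inhibition. Activity remaining was expressed as percent of vehicle control, and percent inhibition was calculated as 100 minus percent activity remaining.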
# [5] = biological target: T3, Serine/threonine-protein kinase ULK2 (Homo sapiens) (UniProt Q8IYT8); experiment: Inhibition of human recombinant ULK2 at 15 nM related to control ULK1
# T3 sequence (whole entry): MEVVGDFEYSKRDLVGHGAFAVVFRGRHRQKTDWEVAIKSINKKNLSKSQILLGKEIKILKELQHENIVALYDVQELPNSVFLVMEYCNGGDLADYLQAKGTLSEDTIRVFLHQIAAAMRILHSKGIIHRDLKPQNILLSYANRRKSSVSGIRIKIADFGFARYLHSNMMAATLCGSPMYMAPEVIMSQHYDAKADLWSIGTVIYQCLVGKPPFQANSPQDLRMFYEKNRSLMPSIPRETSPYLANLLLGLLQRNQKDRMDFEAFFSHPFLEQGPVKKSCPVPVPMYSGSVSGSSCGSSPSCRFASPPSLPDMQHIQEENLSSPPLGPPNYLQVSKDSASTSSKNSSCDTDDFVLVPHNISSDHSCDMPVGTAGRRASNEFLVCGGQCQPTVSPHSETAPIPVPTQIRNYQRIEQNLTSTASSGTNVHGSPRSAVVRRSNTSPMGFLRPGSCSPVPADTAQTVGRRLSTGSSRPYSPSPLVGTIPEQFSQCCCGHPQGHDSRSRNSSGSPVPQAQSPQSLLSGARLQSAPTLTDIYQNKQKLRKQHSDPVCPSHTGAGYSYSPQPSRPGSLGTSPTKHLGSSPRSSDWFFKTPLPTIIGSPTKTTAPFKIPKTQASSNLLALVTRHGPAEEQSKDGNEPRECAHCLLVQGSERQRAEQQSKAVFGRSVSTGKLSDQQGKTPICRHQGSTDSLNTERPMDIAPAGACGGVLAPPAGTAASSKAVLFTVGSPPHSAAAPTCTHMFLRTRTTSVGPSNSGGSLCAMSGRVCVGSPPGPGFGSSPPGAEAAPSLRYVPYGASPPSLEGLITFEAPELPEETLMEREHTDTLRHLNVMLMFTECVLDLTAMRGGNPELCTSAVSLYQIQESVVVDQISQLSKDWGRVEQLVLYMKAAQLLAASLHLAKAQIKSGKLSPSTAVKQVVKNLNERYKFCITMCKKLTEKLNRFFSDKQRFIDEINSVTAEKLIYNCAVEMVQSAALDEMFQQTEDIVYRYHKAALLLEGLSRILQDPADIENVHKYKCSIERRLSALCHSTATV
# [6] = biological target: Cyclin-dependent kinase 18 (Homo sapiens) (UniProt Q07002); experiment: Inhibition of human recombinant PCTAIRE3 at 15 nM in presence of ATP by radiometric assay relative to control
# [7] = biological target: Mitogen-activated protein kinase 9 (Homo sapiens) (UniProt P45984); experiment: Inhibition of human recombinant JNK2 at 40 nM related to control ULK1
# [8] = biological target: Serine/threonine-protein kinase WNK3 (Homo sapiens) (UniProt Q9BYP7); experiment: Inhibition of human recombinant Wnk3 at 40 nM in presence of ATP by radiometric assay relative to control
# Chain of Serine/threonine-protein kinase WNK3 (Homo sapiens) (Q9BYP7 whole entry): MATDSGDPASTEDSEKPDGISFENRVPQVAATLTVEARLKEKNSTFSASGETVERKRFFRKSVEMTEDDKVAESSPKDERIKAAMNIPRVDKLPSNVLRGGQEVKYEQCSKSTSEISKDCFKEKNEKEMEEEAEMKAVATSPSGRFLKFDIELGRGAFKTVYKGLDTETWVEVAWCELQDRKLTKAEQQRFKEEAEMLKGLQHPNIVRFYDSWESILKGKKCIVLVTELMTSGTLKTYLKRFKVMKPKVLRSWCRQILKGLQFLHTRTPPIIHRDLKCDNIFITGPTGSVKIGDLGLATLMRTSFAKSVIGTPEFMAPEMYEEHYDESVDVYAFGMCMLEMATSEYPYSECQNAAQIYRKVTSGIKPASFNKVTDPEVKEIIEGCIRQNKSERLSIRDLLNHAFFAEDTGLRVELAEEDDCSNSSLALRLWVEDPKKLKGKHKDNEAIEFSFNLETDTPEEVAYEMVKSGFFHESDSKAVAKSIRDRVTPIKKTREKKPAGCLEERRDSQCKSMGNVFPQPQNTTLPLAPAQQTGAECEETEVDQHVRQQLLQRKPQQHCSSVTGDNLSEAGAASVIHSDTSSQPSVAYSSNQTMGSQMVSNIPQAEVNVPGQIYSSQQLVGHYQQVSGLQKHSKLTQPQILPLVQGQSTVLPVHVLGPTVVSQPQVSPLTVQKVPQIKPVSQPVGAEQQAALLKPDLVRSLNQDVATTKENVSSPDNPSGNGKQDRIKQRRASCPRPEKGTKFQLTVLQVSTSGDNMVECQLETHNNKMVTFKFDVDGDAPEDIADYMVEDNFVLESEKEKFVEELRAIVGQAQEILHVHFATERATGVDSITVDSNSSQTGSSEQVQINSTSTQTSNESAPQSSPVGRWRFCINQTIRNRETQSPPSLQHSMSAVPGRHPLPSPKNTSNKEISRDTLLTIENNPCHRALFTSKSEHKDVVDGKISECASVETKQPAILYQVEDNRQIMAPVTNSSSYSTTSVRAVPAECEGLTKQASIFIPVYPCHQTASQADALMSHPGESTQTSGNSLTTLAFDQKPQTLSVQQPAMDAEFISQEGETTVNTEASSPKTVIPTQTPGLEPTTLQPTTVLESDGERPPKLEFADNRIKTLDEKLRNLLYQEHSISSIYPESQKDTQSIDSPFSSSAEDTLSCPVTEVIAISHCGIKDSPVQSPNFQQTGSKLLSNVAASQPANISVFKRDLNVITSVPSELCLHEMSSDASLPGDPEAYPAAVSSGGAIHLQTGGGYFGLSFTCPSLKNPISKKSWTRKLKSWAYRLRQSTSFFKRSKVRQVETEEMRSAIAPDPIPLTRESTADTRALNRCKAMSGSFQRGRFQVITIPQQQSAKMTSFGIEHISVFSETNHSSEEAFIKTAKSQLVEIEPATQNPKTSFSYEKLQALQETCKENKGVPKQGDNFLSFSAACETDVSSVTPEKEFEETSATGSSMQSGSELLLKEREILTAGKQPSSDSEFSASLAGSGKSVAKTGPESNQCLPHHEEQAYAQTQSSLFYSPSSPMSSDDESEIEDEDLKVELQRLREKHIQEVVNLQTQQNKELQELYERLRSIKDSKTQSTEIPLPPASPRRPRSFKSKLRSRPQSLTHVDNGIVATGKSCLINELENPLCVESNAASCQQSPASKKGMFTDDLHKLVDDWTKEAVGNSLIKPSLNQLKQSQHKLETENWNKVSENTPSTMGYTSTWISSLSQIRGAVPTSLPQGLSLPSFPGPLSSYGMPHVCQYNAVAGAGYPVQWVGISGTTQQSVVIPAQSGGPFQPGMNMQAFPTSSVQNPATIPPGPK
# Chain of Calcium/calmodulin-dependent protein kinase type 1B (Homo sapiens) (Q6P2M8 whole entry): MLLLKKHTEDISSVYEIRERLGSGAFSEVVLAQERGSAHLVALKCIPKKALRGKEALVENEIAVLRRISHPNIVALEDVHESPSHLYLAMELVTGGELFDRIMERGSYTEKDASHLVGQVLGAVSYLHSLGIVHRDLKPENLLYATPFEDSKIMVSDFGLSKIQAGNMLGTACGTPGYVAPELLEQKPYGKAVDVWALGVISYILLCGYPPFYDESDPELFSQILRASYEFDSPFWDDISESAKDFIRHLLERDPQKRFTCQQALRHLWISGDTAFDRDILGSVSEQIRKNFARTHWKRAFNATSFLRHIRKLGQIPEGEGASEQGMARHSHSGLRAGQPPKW
# Chain of Cyclin-dependent kinase 18 (Homo sapiens) (Q07002 whole entry): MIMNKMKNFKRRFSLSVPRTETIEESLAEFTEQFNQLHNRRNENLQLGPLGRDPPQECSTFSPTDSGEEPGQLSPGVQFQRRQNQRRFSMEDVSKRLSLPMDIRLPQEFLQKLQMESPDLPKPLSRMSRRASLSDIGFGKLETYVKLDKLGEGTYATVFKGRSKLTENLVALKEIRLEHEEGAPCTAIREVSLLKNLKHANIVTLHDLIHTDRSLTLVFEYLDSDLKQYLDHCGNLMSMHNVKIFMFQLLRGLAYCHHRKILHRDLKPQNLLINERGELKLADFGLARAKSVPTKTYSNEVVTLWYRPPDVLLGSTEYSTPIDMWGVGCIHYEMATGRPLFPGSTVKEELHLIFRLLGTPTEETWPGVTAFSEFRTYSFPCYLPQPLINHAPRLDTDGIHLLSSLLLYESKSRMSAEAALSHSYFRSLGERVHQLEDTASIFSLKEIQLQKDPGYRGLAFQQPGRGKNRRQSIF
# Chain of Mitogen-activated protein kinase kinase kinase kinase 4 (Homo sapiens) (O95819 2-1239 limits assumed): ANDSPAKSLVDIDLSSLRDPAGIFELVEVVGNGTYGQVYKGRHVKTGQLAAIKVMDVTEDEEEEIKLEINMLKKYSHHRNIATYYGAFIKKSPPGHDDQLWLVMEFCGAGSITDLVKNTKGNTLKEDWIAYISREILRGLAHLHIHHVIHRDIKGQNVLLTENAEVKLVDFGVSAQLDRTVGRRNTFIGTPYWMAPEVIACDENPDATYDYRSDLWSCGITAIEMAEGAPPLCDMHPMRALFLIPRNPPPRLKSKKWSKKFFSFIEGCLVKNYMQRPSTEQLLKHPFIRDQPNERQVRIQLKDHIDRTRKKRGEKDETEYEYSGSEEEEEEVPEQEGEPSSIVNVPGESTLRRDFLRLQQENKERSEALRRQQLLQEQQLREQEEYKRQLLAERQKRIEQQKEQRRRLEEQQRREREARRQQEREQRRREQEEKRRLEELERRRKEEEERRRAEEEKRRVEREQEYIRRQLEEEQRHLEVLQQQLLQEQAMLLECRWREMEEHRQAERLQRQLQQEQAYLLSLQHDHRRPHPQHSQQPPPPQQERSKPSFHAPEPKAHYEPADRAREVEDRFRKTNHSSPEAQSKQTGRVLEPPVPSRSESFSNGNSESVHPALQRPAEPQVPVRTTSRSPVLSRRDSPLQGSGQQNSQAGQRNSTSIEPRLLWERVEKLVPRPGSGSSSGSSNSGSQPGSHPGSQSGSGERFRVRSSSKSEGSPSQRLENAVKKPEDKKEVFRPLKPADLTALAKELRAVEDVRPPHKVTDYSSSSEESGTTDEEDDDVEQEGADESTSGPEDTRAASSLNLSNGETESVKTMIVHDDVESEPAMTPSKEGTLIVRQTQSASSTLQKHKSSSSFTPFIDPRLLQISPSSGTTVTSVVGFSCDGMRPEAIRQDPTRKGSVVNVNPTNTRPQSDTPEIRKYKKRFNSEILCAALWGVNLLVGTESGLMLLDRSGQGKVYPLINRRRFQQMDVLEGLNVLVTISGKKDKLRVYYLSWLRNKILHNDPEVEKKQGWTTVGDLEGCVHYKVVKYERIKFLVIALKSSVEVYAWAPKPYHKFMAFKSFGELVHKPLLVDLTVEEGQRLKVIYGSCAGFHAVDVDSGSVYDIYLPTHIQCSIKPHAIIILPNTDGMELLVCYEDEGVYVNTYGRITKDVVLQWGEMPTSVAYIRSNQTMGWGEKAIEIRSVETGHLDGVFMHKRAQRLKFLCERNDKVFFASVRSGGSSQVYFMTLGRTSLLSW
# Chain of Mitogen-activated protein kinase 9 (Homo sapiens) (P45984 whole entry, looked up): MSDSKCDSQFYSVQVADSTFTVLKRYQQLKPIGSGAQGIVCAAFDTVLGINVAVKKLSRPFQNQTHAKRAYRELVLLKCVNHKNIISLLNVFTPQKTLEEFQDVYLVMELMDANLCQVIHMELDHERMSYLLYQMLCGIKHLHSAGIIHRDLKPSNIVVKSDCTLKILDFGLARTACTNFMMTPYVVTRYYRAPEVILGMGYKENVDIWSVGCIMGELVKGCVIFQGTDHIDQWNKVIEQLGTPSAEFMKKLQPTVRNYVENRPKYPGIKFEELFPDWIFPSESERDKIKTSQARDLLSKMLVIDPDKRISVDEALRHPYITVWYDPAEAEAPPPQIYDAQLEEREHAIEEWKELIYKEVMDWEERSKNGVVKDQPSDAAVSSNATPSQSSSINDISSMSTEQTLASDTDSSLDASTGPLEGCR
structure (smiles),measurement,setting,value
CNC(=O)c1ccccc1Oc1nc(Nc2cc(OC)c(OC)c(OC)c2)ncc1Br,fold change (FC),[1],0
same,inhibition,Homo sapiens,0%
same,inhibition,[2],0%
same,fold change (FC),[3],0.99
same,fold change (FC),[4],0.62
CC(C)[C@H](NC(=O)c1cc(-c2cnn3cc(-c4ccc(OCCN5CCCCC5)cc4)cnc23)cs1)C(F)(F)F,fold change (FC),[5],0.83
same,inhibition,[6],67%
O=C(N[C@@H](C1CC1)C(F)(F)F)c1cc(-c2cnn3cc(-c4ccc(F)cc4)cnc23)cs1,fold change (FC),[7],0.01
same,inhibition,[8],3%
